Source: ChEMBL document CHEMBL5046217, “Discovery of New Imidazo[2,1-b]thiazole Derivatives as Potent Pan-RAF Inhibitors with Promising In Vitro and In Vivo Anti-melanoma Activity” (J Med Chem, 2021)

Experiments:
[1] = target: Serine/threonine-protein kinase B-raf (Homo sapiens, UniProt P15056); assay: Inhibition of human wild type BRAF using myelin basic protein as substrate in presence of [gamma-33P]ATP incubated for 40 mins by scintillation counting method
Outline: (§1)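 Radiometric kinase assay run at Reaction Biology. Kinase (5−10 mU) in 25 mM Tris pH 7.5, 0.02 mM EGTA, 10 mM magnesium acetate with 0.66 mg/mL myelin basic protein and [γ-33P]ATP at 1 μM ATP. Reaction started with Mg-ATP and run 40 min at room temperature, then stopped with 3% phosphoric acid. Spotted on P30 filtermat, washed, scintillation counted.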

[2] = target: Serine/threonine-protein kinase B-raf (Homo sapiens, UniProt P15056, V600E); assay: Inhibition of human BRAF V600E mutant using myelin basic protein as substrate in presence of [gamma-33P]ATP incubated for 40 mins by scintillation counting method; outline: as §1
[3] = target: RAF proto-oncogene serine/threonine-protein kinase (Homo sapiens, UniProt P04049); assay: Inhibition of human wild type CRAF using myelin basic protein as substrate in presence of [gamma-33P]ATP incubated for 40 mins by scintillation counting method
[4] = target: Serine/threonine-protein kinase/endoribonuclease IRE1 (Homo sapiens, UniProt O75460); assay: Inhibition of ERN1 (unknown origin) incubated for 1 hr by qPCR analysis
Outline: (§2)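 Competition binding assay. Kinases were either T7-phage-tagged (grown in an E. coli BL21-derived host) or expressed in HEK-293 cells and DNA-tagged. […] Bound kinase was eluted with non-biotinylated ligand and quantified by qPCR.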

[5] = target: Fibroblast growth factor receptor 1 (Homo sapiens, UniProt P11362); assay: Inhibition of FGFR1 (unknown origin) incubated for 1 hr by qPCR analysis
[6] = target: T1, Receptor-type tyrosine-protein kinase FLT3 (Homo sapiens, UniProt P36888); assay: Inhibition of FLT3 (unknown origin) incubated for 1 hr by qPCR analysis; outline: as §2
T1 sequence (P36888 whole entry): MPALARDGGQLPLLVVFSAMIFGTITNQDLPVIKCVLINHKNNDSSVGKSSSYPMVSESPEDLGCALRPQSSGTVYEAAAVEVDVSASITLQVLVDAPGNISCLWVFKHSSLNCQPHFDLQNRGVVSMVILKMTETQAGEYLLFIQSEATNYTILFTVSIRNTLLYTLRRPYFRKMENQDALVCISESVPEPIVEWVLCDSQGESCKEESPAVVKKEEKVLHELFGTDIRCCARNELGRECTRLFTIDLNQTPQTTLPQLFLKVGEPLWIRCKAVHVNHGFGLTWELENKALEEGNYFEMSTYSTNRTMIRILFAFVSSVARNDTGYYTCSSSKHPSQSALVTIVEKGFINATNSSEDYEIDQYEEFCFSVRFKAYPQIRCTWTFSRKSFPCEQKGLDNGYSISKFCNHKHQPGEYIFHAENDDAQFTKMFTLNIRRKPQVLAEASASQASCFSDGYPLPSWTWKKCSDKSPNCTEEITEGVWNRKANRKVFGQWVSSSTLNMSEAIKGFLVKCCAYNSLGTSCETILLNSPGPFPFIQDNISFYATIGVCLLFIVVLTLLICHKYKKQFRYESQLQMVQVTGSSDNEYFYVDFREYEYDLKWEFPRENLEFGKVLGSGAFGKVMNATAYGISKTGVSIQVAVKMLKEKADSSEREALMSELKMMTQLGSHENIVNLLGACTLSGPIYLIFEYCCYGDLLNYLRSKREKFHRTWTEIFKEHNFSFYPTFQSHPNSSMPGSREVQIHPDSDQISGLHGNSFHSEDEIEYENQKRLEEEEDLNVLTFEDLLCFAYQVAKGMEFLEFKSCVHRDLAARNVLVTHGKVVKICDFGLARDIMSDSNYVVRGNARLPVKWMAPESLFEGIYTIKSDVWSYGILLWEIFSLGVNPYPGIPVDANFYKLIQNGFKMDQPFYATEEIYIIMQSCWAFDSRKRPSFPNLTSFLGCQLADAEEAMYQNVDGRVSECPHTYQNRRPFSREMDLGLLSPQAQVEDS

[7] = target: Homeodomain-interacting protein kinase 1 (Homo sapiens, UniProt Q86Z02); assay: Inhibition of HIPK1 (unknown origin) incubated for 1 hr by qPCR analysis; outline: as §2
[8] = target: Mitogen-activated protein kinase 8 (Homo sapiens, UniProt P45983); assay: Inhibition of MAPK8 (unknown origin) incubated for 1 hr by qPCR analysis; outline: as §2
[9] = target: Mitogen-activated protein kinase 11 (Homo sapiens, UniProt Q15759); assay: Inhibition of MAPK11 (unknown origin) incubated for 1 hr by qPCR analysis; outline: as §2
[10] = target: Mitogen-activated protein kinase 14 (Homo sapiens, UniProt Q16539); assay: Inhibition of MAPK14 (unknown origin) incubated for 1 hr by qPCR analysis; outline: as §2
[11] = target: Mitogen-activated protein kinase kinase kinase 20 (Homo sapiens, UniProt Q9NYL2); assay: Inhibition of ZAK (unknown origin) incubated for 1 hr by qPCR analysis; outline: as §2
[12] = test system: Panel melanoma (Carcinoma cell lines); assay: cells; details: Homo sapiens, 48 h, read-out: INH

Chain of Serine/threonine-protein kinase B-raf (Homo sapiens, UniProt P15056, V600E) (P15056 2-766 V600E limits assumed): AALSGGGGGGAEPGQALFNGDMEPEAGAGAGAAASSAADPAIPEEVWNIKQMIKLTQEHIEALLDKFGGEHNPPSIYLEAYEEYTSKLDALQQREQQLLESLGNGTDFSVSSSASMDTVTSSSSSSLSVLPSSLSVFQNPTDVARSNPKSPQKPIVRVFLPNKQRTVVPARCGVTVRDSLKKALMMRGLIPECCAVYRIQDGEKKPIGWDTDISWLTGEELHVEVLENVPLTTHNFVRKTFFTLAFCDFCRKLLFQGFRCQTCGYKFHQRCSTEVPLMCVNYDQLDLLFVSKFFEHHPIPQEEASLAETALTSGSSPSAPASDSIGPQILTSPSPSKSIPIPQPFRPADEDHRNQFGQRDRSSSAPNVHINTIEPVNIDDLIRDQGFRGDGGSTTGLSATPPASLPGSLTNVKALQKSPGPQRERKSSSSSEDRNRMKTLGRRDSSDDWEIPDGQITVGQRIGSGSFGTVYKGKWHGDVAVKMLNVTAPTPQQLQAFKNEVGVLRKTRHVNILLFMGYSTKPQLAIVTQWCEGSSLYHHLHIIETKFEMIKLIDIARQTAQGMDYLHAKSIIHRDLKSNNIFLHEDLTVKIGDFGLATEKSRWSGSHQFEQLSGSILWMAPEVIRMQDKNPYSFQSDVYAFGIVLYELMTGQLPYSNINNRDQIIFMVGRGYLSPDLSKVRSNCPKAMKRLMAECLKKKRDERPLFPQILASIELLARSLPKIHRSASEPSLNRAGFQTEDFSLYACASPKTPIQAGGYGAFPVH
Chain of Serine/threonine-protein kinase B-raf (Homo sapiens, UniProt P15056) (P15056 whole entry): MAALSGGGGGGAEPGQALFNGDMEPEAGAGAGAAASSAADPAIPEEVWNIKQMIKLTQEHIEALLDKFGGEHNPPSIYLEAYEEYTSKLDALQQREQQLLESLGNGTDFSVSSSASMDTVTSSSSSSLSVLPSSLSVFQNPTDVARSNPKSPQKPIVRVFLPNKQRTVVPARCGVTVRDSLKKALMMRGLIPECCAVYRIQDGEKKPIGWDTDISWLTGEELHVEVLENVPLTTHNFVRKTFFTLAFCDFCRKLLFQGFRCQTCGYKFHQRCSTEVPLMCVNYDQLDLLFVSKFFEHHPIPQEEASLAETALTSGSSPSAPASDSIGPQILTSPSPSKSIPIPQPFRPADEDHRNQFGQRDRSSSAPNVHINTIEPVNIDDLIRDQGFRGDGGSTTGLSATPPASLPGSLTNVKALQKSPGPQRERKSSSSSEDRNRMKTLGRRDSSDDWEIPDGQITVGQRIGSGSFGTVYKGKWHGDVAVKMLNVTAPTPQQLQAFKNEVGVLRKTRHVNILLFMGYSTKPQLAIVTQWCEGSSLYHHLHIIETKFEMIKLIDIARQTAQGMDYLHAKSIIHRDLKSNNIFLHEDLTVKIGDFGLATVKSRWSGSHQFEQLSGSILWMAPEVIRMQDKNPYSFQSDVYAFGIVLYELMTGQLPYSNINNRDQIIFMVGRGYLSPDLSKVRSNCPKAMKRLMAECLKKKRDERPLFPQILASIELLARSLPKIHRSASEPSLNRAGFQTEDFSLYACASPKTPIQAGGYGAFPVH
Chain of RAF proto-oncogene serine/threonine-protein kinase (P04049 whole entry): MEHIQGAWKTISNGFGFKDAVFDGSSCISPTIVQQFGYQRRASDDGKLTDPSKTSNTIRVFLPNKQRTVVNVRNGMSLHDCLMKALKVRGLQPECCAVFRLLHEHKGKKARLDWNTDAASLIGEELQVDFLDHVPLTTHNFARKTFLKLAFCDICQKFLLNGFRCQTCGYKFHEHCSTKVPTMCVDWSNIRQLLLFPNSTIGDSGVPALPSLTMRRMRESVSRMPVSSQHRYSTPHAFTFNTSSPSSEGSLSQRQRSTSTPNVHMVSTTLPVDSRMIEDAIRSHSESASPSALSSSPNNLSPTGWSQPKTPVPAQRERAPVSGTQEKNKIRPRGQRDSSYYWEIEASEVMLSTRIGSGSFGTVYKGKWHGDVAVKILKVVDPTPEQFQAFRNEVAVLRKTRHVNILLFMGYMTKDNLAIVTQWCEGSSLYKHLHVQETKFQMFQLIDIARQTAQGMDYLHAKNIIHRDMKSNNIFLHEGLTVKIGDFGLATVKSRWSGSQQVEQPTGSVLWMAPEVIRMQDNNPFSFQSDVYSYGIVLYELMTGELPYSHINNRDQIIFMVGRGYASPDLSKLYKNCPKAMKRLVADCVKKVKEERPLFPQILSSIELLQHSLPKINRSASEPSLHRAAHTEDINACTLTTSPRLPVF
Chain of Serine/threonine-protein kinase/endoribonuclease IRE1 (O75460 whole entry): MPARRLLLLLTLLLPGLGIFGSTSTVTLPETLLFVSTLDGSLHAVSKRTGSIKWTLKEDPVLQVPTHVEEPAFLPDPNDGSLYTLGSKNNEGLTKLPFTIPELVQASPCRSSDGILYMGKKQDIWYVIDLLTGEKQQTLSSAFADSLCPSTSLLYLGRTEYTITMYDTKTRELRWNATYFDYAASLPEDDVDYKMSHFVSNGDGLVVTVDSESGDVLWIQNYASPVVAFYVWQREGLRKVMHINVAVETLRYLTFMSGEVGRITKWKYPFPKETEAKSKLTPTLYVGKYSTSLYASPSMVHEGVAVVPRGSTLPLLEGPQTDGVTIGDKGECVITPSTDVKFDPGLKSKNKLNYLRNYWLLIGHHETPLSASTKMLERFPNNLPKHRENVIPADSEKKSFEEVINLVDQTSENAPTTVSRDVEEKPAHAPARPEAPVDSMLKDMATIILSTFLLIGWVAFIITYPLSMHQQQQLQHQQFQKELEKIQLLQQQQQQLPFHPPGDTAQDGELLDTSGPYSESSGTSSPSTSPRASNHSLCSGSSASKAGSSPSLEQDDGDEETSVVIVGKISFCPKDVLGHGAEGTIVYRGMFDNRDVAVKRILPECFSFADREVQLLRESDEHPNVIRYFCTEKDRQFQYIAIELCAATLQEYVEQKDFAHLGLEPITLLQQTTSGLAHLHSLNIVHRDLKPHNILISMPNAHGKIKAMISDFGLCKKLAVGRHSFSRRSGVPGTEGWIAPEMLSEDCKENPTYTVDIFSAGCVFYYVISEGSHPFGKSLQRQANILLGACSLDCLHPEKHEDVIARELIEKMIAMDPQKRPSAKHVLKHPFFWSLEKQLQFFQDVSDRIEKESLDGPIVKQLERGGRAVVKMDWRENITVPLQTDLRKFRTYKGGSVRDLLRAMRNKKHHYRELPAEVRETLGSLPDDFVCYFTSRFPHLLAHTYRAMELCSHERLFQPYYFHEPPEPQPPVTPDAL
Chain of Mitogen-activated protein kinase 14 (Q16539 whole entry): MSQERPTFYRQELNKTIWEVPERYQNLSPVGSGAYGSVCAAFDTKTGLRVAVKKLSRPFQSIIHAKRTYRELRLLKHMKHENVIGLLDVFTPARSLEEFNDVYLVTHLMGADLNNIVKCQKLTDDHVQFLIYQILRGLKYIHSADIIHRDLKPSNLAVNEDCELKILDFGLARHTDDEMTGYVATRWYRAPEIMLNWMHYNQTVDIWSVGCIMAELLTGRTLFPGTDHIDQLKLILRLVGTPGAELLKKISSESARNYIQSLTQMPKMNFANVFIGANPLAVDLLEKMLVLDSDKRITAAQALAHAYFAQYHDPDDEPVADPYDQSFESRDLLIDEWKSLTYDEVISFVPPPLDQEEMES
Chain of Mitogen-activated protein kinase 11 (Q15759 whole entry): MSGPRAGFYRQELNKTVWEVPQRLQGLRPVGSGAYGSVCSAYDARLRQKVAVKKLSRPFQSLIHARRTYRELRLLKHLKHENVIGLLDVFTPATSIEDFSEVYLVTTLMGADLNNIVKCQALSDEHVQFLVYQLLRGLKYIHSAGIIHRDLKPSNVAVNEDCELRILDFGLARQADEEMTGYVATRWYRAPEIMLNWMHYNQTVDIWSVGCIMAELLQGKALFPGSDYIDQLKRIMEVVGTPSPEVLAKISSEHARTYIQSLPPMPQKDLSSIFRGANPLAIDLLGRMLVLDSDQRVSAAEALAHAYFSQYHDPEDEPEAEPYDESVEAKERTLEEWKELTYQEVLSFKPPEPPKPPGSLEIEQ
Chain of Mitogen-activated protein kinase 8 (P45983 whole entry): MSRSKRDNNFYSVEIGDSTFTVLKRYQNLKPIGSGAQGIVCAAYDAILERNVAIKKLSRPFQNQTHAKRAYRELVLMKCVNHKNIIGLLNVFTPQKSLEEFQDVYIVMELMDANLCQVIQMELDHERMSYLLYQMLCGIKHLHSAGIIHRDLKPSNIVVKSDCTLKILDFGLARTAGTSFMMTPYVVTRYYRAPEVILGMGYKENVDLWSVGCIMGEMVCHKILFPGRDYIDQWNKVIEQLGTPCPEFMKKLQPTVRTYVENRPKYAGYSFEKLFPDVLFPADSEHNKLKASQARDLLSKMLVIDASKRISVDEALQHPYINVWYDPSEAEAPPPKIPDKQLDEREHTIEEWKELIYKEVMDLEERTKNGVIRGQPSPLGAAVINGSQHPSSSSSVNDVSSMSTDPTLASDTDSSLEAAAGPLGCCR

SMILES	IC50 [1] [µM]	IC50 [2] [µM]	IC50 [3] [µM]	other results
O=S(=O)(NCCCNc1nccc(-c2c(-c3cccc(O)c3)nc3sccn23)n1)c1ccccc1	0.029	0.02	0.023	
COc1cccc(-c2nc3sccn3c2-c2ccnc(NCCCNS(=O)(=O)c3ccc(C)cc3)n2)c1	0.894	0.168	0.209	
COc1cccc(-c2nc3sccn3c2-c2ccnc(NCCNS(=O)(=O)c3ccc(F)cc3)n2)c1	0.522	0.115	0.1	
COc1cccc(-c2nc3sccn3c2-c2ccnc(NCCNS(=O)(=O)c3ccc(C(F)(F)F)cc3)n2)c1			0.142	IC50 [4]: > 20 µM; IC50 [5]: 15.6 µM; IC50 [6]: 2.17 µM; IC50 [7]: 4.58 µM; IC50 [8]: 0.42 µM; IC50 [9]: 0.12 µM; IC50 [10]: 0.098 µM; IC50 [11]: 8.11 µM
O=S(=O)(NCCNc1nccc(-c2c(-c3cccc(O)c3)nc3sccn23)n1)c1ccccc1	0.035	0.019	0.021	
COc1cccc(-c2nc3sccn3c2-c2ccnc(NCCNS(=O)(=O)c3cccc(F)c3)n2)c1	0.561	0.112	0.106	
O=S1(=O)N(CCNc2nccc(-c3c(-c4cccc(O)c4)nc4sccn34)n2)CCN1Cc1ccccc1	0.0155	0.00725	0.00391	
COc1cccc(-c2nc3sccn3c2-c2ccnc(NCCN3CCCNS3(=O)=O)n2)c1	0.0181	0.00996	0.00722	
CC1(C)CN(CCNc2nccc(-c3c(-c4cccc(O)c4)nc4sccn34)n2)S(=O)(=O)N1	0.0103	0.00635	0.00426	inhibition at 10 µM [12]: 79.7%
O=S(=O)(NCCNc1nccc(-c2c(-c3ccccc3)nc3sccn23)n1)c1ccc(O)cc1	0.097	0.065	0.075	
COc1cccc(-c2nc3sccn3c2-c2ccnc(NCCCNS(=O)(=O)c3cccc(F)c3)n2)c1	0.526	0.102	0.111	IC50 [4]: 15.6 µM; IC50 [5]: 11.8 µM; IC50 [6]: 2.98 µM; IC50 [7]: 3.84 µM; IC50 [8]: 0.36 µM; IC50 [9]: 0.095 µM; IC50 [10]: 0.088 µM; IC50 [11]: 11.3 µM
COc1cccc(-c2nc3sccn3c2-c2ccnc(NCCN3CCNS3(=O)=O)n2)c1	0.0203	0.0105	0.00561	
COc1cccc(-c2nc3sccn3c2-c2ccnc(NCCN3CCCN(C)S3(=O)=O)n2)c1	0.00826	0.00262	0.00233	
COc1ccc(S(=O)(=O)NCCNc2nccc(-c3c(-c4cccc(OC)c4)nc4sccn34)n2)cc1	0.745	0.16	0.151	
COc1cccc(-c2nc3sccn3c2-c2ccnc(NCCCNS(=O)(=O)c3ccccc3)n2)c1	0.721	0.109	0.129	
COc1ccc(S(=O)(=O)NCCCNc2nccc(-c3c(-c4cccc(OC)c4)nc4sccn34)n2)cc1	0.589	0.156	0.164	
COc1ccc(-c2nc3sccn3c2-c2ccnc(NCCNS(=O)(=O)c3cccc4ccccc34)n2)cc1	20.8	> 35	28.9	
O=S(=O)(NCCNc1nccc(-c2c(-c3ccc(O)cc3)nc3sccn23)n1)c1ccc(O)cc1	9.71	25.1	19.4	
Cc1ccc(S(=O)(=O)NCCNc2nccc(-c3c(-c4cccc(O)c4)nc4sccn34)n2)cc1	0.064	0.055	0.062	
Cc1ccc(S(=O)(=O)NCCNc2nccc(-c3c(-c4ccccc4)nc4sccn34)n2)cc1	0.623	0.0893	0.251	

SMILES	IC50 [1] [µM]	IC50 [2] [µM]	IC50 [3] [µM]	other results
Cc1ccc(S(=O)(=O)NCCCNc2nccc(-c3c(-c4cccc(O)c4)nc4sccn34)n2)cc1	0.018	0.009	0.013	
COc1cccc(-c2nc3sccn3c2-c2ccnc(NCCN3CCCN(C(=O)OC(C)(C)C)S3(=O)=O)n2)c1	0.0233	0.0126	0.0112	
COc1ccc(-c2nc3sccn3c2-c2ccnc(NCCNS(=O)(=O)c3ccc(OC)cc3)n2)cc1	9.89	26.3	24.3	
O=S(=O)(NCCNc1nccc(-c2c(-c3ccccc3)nc3sccn23)n1)c1ccc(F)cc1	0.375	0.0691	0.112	
COc1cccc(-c2nc3sccn3c2-c2ccnc(NCCCNS(=O)(=O)c3ccc4ccccc4c3)n2)c1	0.842	0.165	0.172	
COc1cccc(-c2nc3sccn3c2-c2ccnc(NCCNS(=O)(=O)c3ccccc3)n2)c1	0.941	0.12	0.22	
COc1ccc(-c2nc3sccn3c2-c2ccnc(NCCNS(=O)(=O)c3ccc(F)cc3)n2)cc1	9.21	13.2	32.2	
COc1cccc(-c2nc3sccn3c2-c2ccnc(NCCN3CCN(C)S3(=O)=O)n2)c1	0.00612	0.00151	0.00252	
O=S(=O)(NCCCNc1nccc(-c2c(-c3ccccc3)nc3sccn23)n1)c1ccc(F)cc1	0.276	0.0577	0.0878	inhibition at 10 µM [12]: 59.7%
O=S1(=O)NCCCN1CCNc1nccc(-c2c(-c3cccc(O)c3)nc3sccn23)n1	0.00956	0.00521	0.00721	
COc1cccc(-c2nc3sccn3c2-c2ccnc(NCCN3CCN(Cc4ccccc4)S3(=O)=O)n2)c1	0.0173	0.00836	0.00432	
COc1ccc(S(=O)(=O)NCCCNc2nccc(-c3c(-c4ccccc4)nc4sccn34)n2)cc1	0.299	0.0661	0.0983	
O=S1(=O)NCCN1CCNc1nccc(-c2c(-c3cccc(O)c3)nc3sccn23)n1	0.00725	0.00456	0.00632	
Cc1ccc(S(=O)(=O)NCCCNc2nccc(-c3c(-c4ccccc4)nc4sccn34)n2)cc1	0.521	0.0853	0.201	
Cc1ccc(S(=O)(=O)NCCNc2nccc(-c3c(-c4ccc(O)cc4)nc4sccn34)n2)cc1	11.3	21.3	16.5	
COc1cccc(-c2nc3sccn3c2-c2ccnc(NCCN3CC(C)(C)NS3(=O)=O)n2)c1	0.0137	0.00865	0.00563	
COc1cccc(-c2nc3sccn3c2-c2ccnc(NCCCNS(=O)(=O)c3ccc(F)cc3)n2)c1	0.43	0.0903	0.0952	inhibition at 10 µM [12]: 101%
CC(C)(C)OC(=O)N1CCCN(CCNc2nccc(-c3c(-c4cccc(O)c4)nc4sccn34)n2)S1(=O)=O	0.0112	0.00957	0.00998	
COc1cccc(-c2nc3sccn3c2-c2ccnc(NCCNS(=O)(=O)c3ccc(C)cc3)n2)c1	0.987	0.177	0.163	
